Source: ChEMBL document CHEMBL4406856, “Structure based design, synthesis and in vitro antitumour activity of tiazofurin stereoisomers with nitrogen functions at the C-2' or C-3' positions” (Eur J Med Chem, 2019)
Calls of active or inactive are those of the source. No cut-off for these calls is given here.

What was measured:
[1] = system: K562; experiment: Induction of apoptosis in human K562 cells incubated for 72 hrs by annexin V FITC and propidium iodide staining based flow cytometry relative to tiazofurin; type: functional
Method in brief: (§1)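 K562 cells treated for 72 h, stained with Annexin V-FITC/propidium iodide and analysed by flow cytometry. Apoptotic, necrotic and live fractions scored as percent of gated cells; specific apoptosis and specific necrosis calculated from these counts.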

[2] = system: K562; experiment: Induction of necrosis in human K562 cells incubated for 72 hrs by annexin V FITC and propidium iodide staining based flow cytometry relative to control; type: functional; parameters: concentration or dose not given beside the values; method in brief: as §1
[3] = system: K562; experiment: Potency index, ratio of tiazofurin IC50 to compound IC50 for cytotoxicity against human K562 cells incubated for 72 hrs by MTT assay; type: functional
[4] = system: K562; experiment: Induction of apoptosis in human K562 cells assessed as 18 kDa Caspase 3 active subunit level incubated for 72 hrs by Western blot analysis (reference value: 100%); type: functional
Method in brief: (§2)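 K562 cells treated for 72 h; Bcl-2, BAX, caspase 3 precursor (32 kDa), caspase 3 active subunit (18 kDa) and PARP (112 and 85 kDa) measured by Western blot and expressed as % of untreated control.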

[5] = system: K562; experiment: Cell cycle arrest in human K562 cells assessed as accumulation in G2/M phase incubated for 72 hrs by propidium iodide staining based flow cytometry (reference value: 15.45%); type: functional
Method in brief: (§3)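 Exponentially growing K562 cells treated for 24 or 72 h, untreated cells as control; cells stained with propidium iodide and DNA content read by flow cytometry. Phase distribution (subG1, G0/G1, S, G2/M) taken from one-parameter histograms, subG1 scored as hypodiploid, apoptotic cells.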

[6] = system: K562; experiment: Cell cycle arrest in human K562 cells assessed as accumulation in G0/G1 phase incubated for 72 hrs by propidium iodide staining based flow cytometry (reference value: 45.43%); type: functional; method in brief: as §3
[7] = system: HL-60; experiment: Antiproliferative activity against human HL60 cells assessed as reduction in cell growth incubated for 72 hrs by MTT assay; type: functional, cell-based; conditions: HL-60, 72 h
Method in brief: (§4)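 Colorimetric MTT assay on human tumour lines K562 (chronic myeloid leukemia), HL-60 (promyelocytic leukemia), Jurkat (T cell leukemia), Raji (Burkitt's lymphoma), HT-29 (colorectal adenocarcinoma), HeLa (cervix adenocarcinoma) and normal lung fibroblast MRC-5; cells exposed to compounds for 72 h. IC50 taken as concentration giving 50% growth inhibition versus untreated control.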

[8] = system: HeLa; experiment: Antiproliferative activity against human HeLa cells assessed as reduction in cell growth incubated for 72 hrs by MTT assay; type: functional, cell-based; method in brief: as §4
[9] = system: K562; experiment: Cell cycle arrest in human K562 cells assessed as accumulation in G0/G1 phase incubated for 24 hrs by propidium iodide staining based flow cytometry (reference value: 36.28%); type: functional; method in brief: as §3
[10] = system: K562; experiment: Cell cycle arrest in human K562 cells assessed as accumulation in sub-G1 phase incubated for 24 hrs by propidium iodide staining based flow cytometry (reference value: 1.05%); type: functional; method in brief: as §3
[11] = system: K562; experiment: Induction of apoptosis in human K562 cells assessed as 32 kDa Caspase 3 precursor level incubated for 72 hrs by Western blot analysis (reference value: 100%); type: functional; method in brief: as §2
[12] = system: MRC5; experiment: Cytotoxicity against human MRC5 cells assessed as reduction in cell viability incubated for 72 hrs by MTT assay; type: cell-based; conditions: MRC5, 72 h
Method in brief: (§5)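 Colorimetric MTT assay on human tumour lines K562 (chronic myeloid leukemia), HL-60 (promyelocytic leukemia), Jurkat (T cell leukemia), Raji (Burkitt's lymphoma), HT-29 (colorectal adenocarcinoma), HeLa (cervix adenocarcinoma) and normal lung fibroblast MRC-5; cells exposed to compounds for 72 h.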

[13] = system: Jurkat; experiment: Antiproliferative activity against human Jurkat cells assessed as reduction in cell growth incubated for 72 hrs by MTT assay; type: functional, cell-based; method in brief: as §4
[14] = system: K562; experiment: Induction of apoptosis in human K562 cells assessed as 112 kDa PARP level incubated for 72 hrs by Western blot analysis (reference value: 100%); type: functional; method in brief: as §2
[15] = system: K562; experiment: Cell cycle arrest in human K562 cells assessed as accumulation in S phase incubated for 24 hrs by propidium iodide staining based flow cytometry (reference value: 48.38%); type: functional; method in brief: as §3
[16] = system: HT-29; experiment: Antiproliferative activity against human HT-29 cells assessed as reduction in cell growth incubated for 72 hrs by MTT assay; type: functional, cell-based; conditions: HT-29, 72 h; method in brief: as §4
[17] = system: K562; experiment: Induction of apoptosis in human K562 cells assessed as Bcl2 level incubated for 72 hrs by Western blot analysis (reference value: 100%); type: functional; method in brief: as §2
[18] = Ratio of compound IC50 to tiazofurin IC50 for cytotoxicity against human MRC5 cells incubated for 72 hrs by MTT assay; type: cell-based; conditions: read-out: Ratio IC50
[19] = system: K562; experiment: Cell cycle arrest in human K562 cells assessed as accumulation in S phase incubated for 72 hrs by propidium iodide staining based flow cytometry (reference value: 36.05%); type: functional; method in brief: as §3
[20] = system: K562; experiment: Cell cycle arrest in human K562 cells assessed as accumulation in G2/M phase incubated for 24 hrs by propidium iodide staining based flow cytometry (reference value: 14.29%); type: functional; method in brief: as §3
[21] = system: Raji; experiment: Antiproliferative activity against human Raji cells assessed as reduction in cell growth incubated for 72 hrs by MTT assay; type: functional, cell-based; method in brief: as §5
[22] = system: K562; experiment: Induction of apoptosis in human K562 cells incubated for 24 hrs by annexin V FITC and propidium iodide staining based flow cytometry relative to control; type: functional; parameters: concentration or dose not given beside the values
[23] = system: K562; experiment: Cell cycle arrest in human K562 cells assessed as decrease in cell accumulation at G2/M phase incubated for 72 hrs by propidium iodide staining based flow cytometry relative to tiazofurin; type: functional; method in brief: as §3
[24] = system: K562; experiment: Induction of apoptosis in human K562 cells incubated for 72 hrs by annexin V FITC and propidium iodide staining based flow cytometry relative to control; type: functional; parameters: concentration or dose not given beside the values; method in brief: as §1
[25] = system: K562; experiment: Potency index, ratio of doxorubicin IC50 to compound IC50 for cytotoxicity against human K562 cells incubated for 72 hrs by MTT assay; type: functional
[26] = system: K562; experiment: Antiproliferative activity against human K562 cells assessed as reduction in cell growth incubated for 72 hrs by MTT assay; type: functional, cell-based; conditions: K562, 72 h; method in brief: as §5
[27] = system: K562; experiment: Cell cycle arrest in human K562 cells assessed as accumulation in SubG1 phase incubated for 72 hrs by propidium iodide staining based flow cytometry (reference value: 3.07%); type: functional; method in brief: as §3
[28] = system: K562; experiment: Induction of apoptosis in human K562 cells assessed as 85 kDa PARP level incubated for 72 hrs by Western blot analysis (reference value: 100%); type: functional; method in brief: as §2
[29] = system: K562; experiment: Induction of necrosis in human K562 cells incubated for 24 hrs by annexin V FITC and propidium iodide staining based flow cytometry relative to control; type: functional; parameters: concentration or dose not given beside the values
[30] = system: K562; experiment: Induction of apoptosis in human K562 cells assessed as Bax level incubated for 72 hrs by Western blot analysis (reference value: 100%); type: functional; method in brief: as §2
[31] = system: K562; experiment: Induction of apoptosis in human K562 cells assessed as reduction in cell membrane integrity at cytotoxic IC50 incubated for 72 hrs by acridine orange and ethidium bromide double staining based fluorescence microscopy; type: functional
[32] = system: K562; experiment: Genotoxicity in human K562 cells assessed as increase in DNA damage at cytotoxic IC50 incubated for 72 hrs by comet assay; type: toxicity, cell-based; conditions: k562, 72 h
Method in brief: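 Modified alkaline comet assay: cells set in agarose on slides, electrophoresed horizontally, stained with ethidium bromide and imaged by fluorescence microscopy. 50 comets scored per sample; mean tail moment used as the DNA-damage measure.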

[33] = system: HL-60; experiment: Potency index, ratio of tiazofurin IC50 to compound IC50 for cytotoxicity against human HL60 cells incubated for 72 hrs by MTT assay; type: functional
[34] = system: HeLa; experiment: Potency index, ratio of tiazofurin IC50 to compound IC50 for cytotoxicity against human HeLa cells incubated for 72 hrs by MTT assay; type: functional
[35] = system: Raji; experiment: Potency index, ratio of tiazofurin IC50 to compound IC50 for cytotoxicity against human Raji cells incubated for 72 hrs by MTT assay; type: functional
[36] = system: HL-60; experiment: Potency index, ratio of doxorubicin IC50 to compound IC50 for cytotoxicity against human HL60 cells incubated for 72 hrs by MTT assay; type: functional

Question: With CC(=O)N[C@H]1[C@H](O)[C@@H](CO)O[C@H]1c1nc(C(N)=O)cs1 as the molecule, how does the “fold change (FC)” value [1] read?
Answer: 2

Question: And the Activity [2]?
Answer: 7.29%

Question: And the “Ratio IC50” value [3]?
Answer: 309

Question: And the Activity [4]?
Answer: 59.32%

Question: And the Activity [5]?
Answer: 11.66%

Question: And the Activity [6]?
Answer: 38.86%

Question: What about the IC50 [7] of the same molecule?
Answer: 12.9 µM

Question: And the IC50 [8]?
Answer: > 100 µM

Question: And the Activity [9]?
Answer: 33.62%

Question: And the Activity [10]?
Answer: 2.11%

Question: And the Activity [11]?
Answer: 777.09%

Question: What about the IC50 [12] of the same molecule?
Answer: 3.21 µM

Question: What about the IC50 [13] of the same molecule?
Answer: > 100 µM

Question: What about the Activity [14] of the same molecule?
Answer: 477.15%

Question: And the Activity [15]?
Answer: 46.93%

Question: What about the IC50 [16] of the same molecule?
Answer: > 100 µM

Question: And the Activity [17]?
Answer: 149.59%

Question: What about the selectivity ratio at 72 h [18] of the same molecule?
Answer: 9

Question: And the Activity [19]?
Answer: 36.13%

Question: What about the Activity [20] of the same molecule?
Answer: 17.67%

Question: What about the IC50 [21] of the same molecule?
Answer: 2.56 µM

Question: And the Activity [22]?
Answer: 10.64%

Question: And the “fold change (FC)” value [23]?
Answer: 2 - 2.4

Question: What about the Activity [24] of the same molecule?
Answer: 22.85%

Question: What about the “Ratio IC50” value [25] of the same molecule?
Answer: 40

Question: And the IC50 [26]?
Answer: 0.0061 µM

Question: And the Activity [27]?
Answer: 13.36%

Question: What about the Activity [28] of the same molecule?
Answer: 534.18%

Question: What about the Activity [29] of the same molecule?
Answer: 1.23%

Question: And the Activity [30]?
Answer: 141.43%

Question: Which results are given for NC(=O)c1csc([C@@H]2O[C@H](CO)[C@@H](O)[C@H]2O)n1 [TIAZOFURIN]?
Answer: Activity [2]: 13.71%; Activity [4]: 89.69%; Activity [5]: 5.74%; Activity [6]: 35.66%; Activity [31]: Active; Activity [9]: 37.08%; Activity [10]: 2.22%; Activity [11]: 1302.79%; Activity [14]: 299.68%; Activity [15]: 53.16%; Activity [17]: 344.33%; Activity [19]: 33.62%; Activity [20]: 7.55%; Activity [22]: -0.34%; Activity [24]: 13.71%; Activity [32]: Toxic; Activity [27]: 24.99%; Activity [28]: 214.99%; Activity [29]: 3.76%; Activity [30]: 338.37%

Question: What does the source list for NC(=O)c1csc([C@@H]2O[C@H](CO)[C@H](O)[C@H]2O)n1?
Answer: Activity [2]: 21.08%; Ratio IC50 [33]: 2 - 48; Ratio IC50 [3]: 2 - 48; Activity [4]: 230.09%; Activity [5]: 11.6%; Ratio IC50 [34]: 2 - 48; Activity [6]: 41.86%; Ratio IC50 [35]: 2 - 48; Activity [31]: Active; Activity [9]: 38.15%; Activity [10]: 2.39%; Activity [11]: 4433.8%; Activity [14]: 665.4%; Activity [15]: 51%; Activity [17]: 436.51%; Activity [19]: 32.94%; Activity [20]: 8.45%; Activity [22]: 11.28%; fold change (FC) [23]: 2 - 2.4; Activity [24]: 16.69%; Activity [32]: Toxic; Ratio IC50 [36]: 7; Ratio IC50 [25]: 2; Activity [27]: 13.6%; Activity [28]: 552.68%; Activity [29]: 5.36%; Activity [30]: 180.18%
